Source: PubChem BioAssay
Hits are enriched below; roughly 3.7% of the tested compounds scored in any of these assays.
Kir21 block = blocks the mouse Kir2.1 inward-rectifier potassium channel; 310,000 compounds, 0.85% hits; HEK293-Kir2.1, FluxOR thallium flux fluorescence; active compounds read low; B-score at 10 µM; AID 1672; P35561;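 active = fluorescence ratio B-score at or below minus 3 SD of library scores, with starting-brightness B-score within 2 SD, cut at about -4.2 in these data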;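 also: channel flux triggered by added potassium and thallium sulfate stimulus; B-score of peak minus minimum fluorescence over baseline after thallium stimulus; more negative B-score means stronger Kir2.1 block with less thallium influx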
hERG protect = hERG (human) protection from proarrhythmic block; CHO-hERG, FluxOR thallium flux, dofetilide IC70 present; activation (rescue from dofetilide block), less the hit threshold, % at 10 µM; 310,000 compounds, 0.51% hits;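 active = activation above the mean of controls blocked by dofetilide plus 5 SD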;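 also: thallium influx through hERG after potassium depolarization seen as dye fluorescence rise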
KCNQ1 block = human KCNQ1 channel inhibition; P51787; CHO-K1 KCNQ1, FluxOR thallium flux fluorescence; active compounds read high; B-score at 10 µM; 310,000 compounds, 1.3% hits; AID 2642;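 active = compounds whose thallium flux B-score, printed positive for inhibition, exceeds three library SD while starting fluorescence stays within three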;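 also: channel opened by potassium depolarization with thallium stimulus after 20 min compound exposure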
KCNK3 block = human KCNK3 channel inhibition, primary screen. AID 602410. O14649. B-score at 10 µM. 340,000 compounds, 0.84% hits. CHO-KCNK3 thallium flux, FluxOR fluorescence; active compounds read low;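 active = B-score under library mean minus 4 SD, starting fluorescence ratio at most library mean plus 5 SD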;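 also: more negative B-score means stronger inhibition of thallium flux through KCNK3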
Target sequence (O14649 whole entry, looked up): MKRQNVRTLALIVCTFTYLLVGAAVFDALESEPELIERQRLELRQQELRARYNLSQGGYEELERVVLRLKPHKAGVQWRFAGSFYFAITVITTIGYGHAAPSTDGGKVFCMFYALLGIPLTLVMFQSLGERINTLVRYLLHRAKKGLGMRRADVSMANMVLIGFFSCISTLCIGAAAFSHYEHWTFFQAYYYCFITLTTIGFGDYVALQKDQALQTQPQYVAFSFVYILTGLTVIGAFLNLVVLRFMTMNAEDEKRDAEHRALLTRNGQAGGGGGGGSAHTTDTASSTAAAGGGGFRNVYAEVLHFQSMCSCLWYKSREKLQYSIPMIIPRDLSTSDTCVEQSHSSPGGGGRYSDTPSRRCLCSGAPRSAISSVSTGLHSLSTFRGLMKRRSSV
KCNK9 inh = human KCNK9 channel inhibition; Q9NPC2; HEK293 KCNK9, FluxOR thallium flux fluorescence; active compounds read low; B-score at 10 µM; 310,000 compounds, 1.2% hits;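 active = ratio B-score over 3 SD below the library mean, with starting fluorescence within 5 SD of its mean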;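 also: negative B-score means less thallium flux so channel inhibition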
KCNQ1 act = potentiates or activates the human KCNQ1 potassium channel; CHO-K1 KCNQ1, thallium flux FluxOR fluorescence; active compounds read high; B-score at 10 µM; 310,000 compounds, 0.35% hits;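 active = fluorescence ratio B-score, a plate-corrected score, at least three library SD, with initial intensity B-score within 5 SD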
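Assay system: stable KCNQ1 CHO-K1 line; medium: assay buffer, equal DMSO in all wells; timing: 90 min dye loading and 20 min compound exposure, both at room temperature; technique: kinetic FluxOR thallium fluorescence, 10-s 1-Hz baseline, 110-s post-stimulus read; read-out basis: B score of baseline-normalized fluorescence ratio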
The depositor's hits bear a star; i = inactive; x = no result given.

SMILES | Kir21 block | hERG protect | KCNQ1 block | KCNK3 block | KCNK9 inh | KCNQ1 act
O=S(=O)(Nc1nc2ccccc2nc1Cl)c1ccc(Br)cc1 | -1 | -10 | 9* | i | i | i
COc1cccc(CNC(=O)CCNC(=O)c2ccccc2OC)c1 | 0.79 | -15 | i | i | i | i
Cc1ccc(NS(=O)(=O)c2cc([N+](=O)[O-])ccc2NNC(=S)Nc2cc(C)ccc2C)c(C)c1 | 0 | -12 | 6* | i | i | i
COc1cccc(/C=C2\SC(=O)N(CC(=O)NCCCn3ccnc3)C2=O)c1 | -2 | -7 | i | i | i | i
c1ccc(C2=Nc3c(ccc4ccccc34)C(c3ccncc3)=NN2)cc1 | 0.13 | -11 | i | i | -7.7* | i
COC(=O)C1=C(C)N(Cc2ccccc2)C(=NCc2cc(OC)c(OC)c(OC)c2)N[C@H]1c1cccc(F)c1 | -5.2* | -7 | i | i | i | i
CC(C)Oc1cccc(C(=O)Nc2ccccc2N2CCOCC2)c1 | 0.53 | -5 | i | i | i | i
Cc1ccc(Cc2c[nH]c(=S)s2)cc1 | 1 | 27* | i | i | i | 38*
CCC(=O)Nc1ccccc1C(=O)OCC(=O)c1cccc2ccccc12 | 1.4 | -10 | i | -11* | -7.3* | i
Cc1ccc(N/C(N)=N/c2nc3c(c(=O)[nH]2)CCCC3)c(C)c1 | -0.18 | 1 | i | i | i | i
C1CCc2c(c(N3CCOCC3)nc3sc4c(N5CCOCC5)nnnc4c23)C1 | x | x | x | i | x | x
CC(=O)/C(=C/c1ccccc1)C(=O)Nc1ccccc1C | -5.5* | -11 | i | i | i | i
CCN(CC)c1ccc(/C=C(/C#N)c2nc3ccc(C)cc3[nH]2)c(OC(C)C)c1 | -1.7 | -38 | 9* | i | i | i
Nc1nc(SCc2ccccc2)c2ncn(CCO)c2n1 | x | x | x | i | x | x
CCOc1ccc(NC(=S)Nc2ccc(OCC)cc2)cc1 | -0.03 | -21 | i | i | i | i
Cc1cccc(NC(=O)c2ccc(Cl)c(S(=O)(=O)N3CCc4ccccc43)c2)n1 | x | x | x | -11* | x | x
CC1CC(C)CN(CCCNC(=O)c2cc3c(s2)-c2ccccc2OC3)C1 (centres undefined) | -2.5 | -13 | 6* | i | i | i
CC(C)C[C@@H](CN1CCC[C@@H]1CN1C(=O)C(=O)NC[C@@H]1Cc1ccccc1)N1C[C@H](Cc2ccccc2)N(CC2CCCCCC2)C(=O)C1=O | x | x | x | i | x | x
S=c1nc[nH]c2c1sc1nc(N3CCOCC3)c3c(c12)CCCC3 | -0.28 | 97* | i | i | i | 95*
COc1ccc(-c2csc3ncnc(N4CCN(S(=O)(=O)c5cccc(C(F)(F)F)c5)CC4)c23)cc1 | 1.6 | -12 | i | i | -7.1* | i
CCCSc1nnc(NC(=O)c2sc3nc(-c4cccs4)ccc3c2N)s1 | -2.4 | -22 | i | i | i | i
COC(=O)c1c(NS(=O)(=O)Cc2ccccc2)sc2c1CCCC2 | -0.48 | 18* | i | i | i | 13*
CCOC(=O)c1sc(=NC(=O)c2cccc(C)c2)n(C)c1C | -0.05 | 5.7* | i | i | i | i
O=C(CSc1nnc(NC(=O)c2ccco2)s1)Nc1ccc(F)cc1F | 0.34 | -11 | i | i | i | i
COc1cccc(C(=O)N/N=C/C(Br)=C/c2ccccc2)c1 | 0.3 | 1 | i | i | -8.1* | i
SMILES | Kir21 block | hERG protect | KCNQ1 block | KCNK3 block | KCNK9 inh | KCNQ1 act
COc1ccc(C(=O)/C=C/C(=O)N(CC(=O)NC2CCCCC2)CC2CCCO2)c(O)c1 (centres undefined) | -5.3* | -37 | i | i | i | i
S=c1[nH]c(-c2ccc(Br)cc2)cn1CCc1ccccc1 | 0.54 | -11 | i | i | i | i
CC(C)(C)OC(=O)COc1cc(OCC(=O)OC(C)(C)C)c2c(=O)cc(-c3ccccc3)oc2c1 | x | x | x | -9.1* | x | x
CCc1ccc(-c2cc(-c3n[nH]c(=S)n3CC)c3ccccc3n2)cc1 | 0.41 | -5 | i | x | i | i
COc1ccc(C(=O)CCS(=O)(=O)c2ccc(C)cc2)cc1OC | -2.2 | -7 | i | i | i | 8*
CCn1c(=S)[nH]c2scc(-c3cccs3)c2c1=O | 0.07 | 100* | i | i | i | 112*
COc1ccccc1OCc1ccc(C(=O)n2nc(C)c(Cl)c2C)o1 | -1 | -9 | i | i | -7.9* | i
Cc1nc(NC(=O)/C=C/c2ccc(C(C)(C)C)cc2)sc1C(=O)N(C)C | 1.7 | -12 | i | i | i | i
COc1ccc2oc(=O)c(/C(C)=N/NC(=O)c3ccncc3)cc2c1 | x | x | x | i | x | x
COc1cc(C(Nc2ccccn2)c2ccc3ccc(C)nc3c2O)cc(OC)c1O (centres undefined) | -0.01 | -24 | i | i | i | i
CCOC(=O)CSc1nc(=O)n2cccc(C)c2n1 | -2.2 | -12 | i | i | i | i
CCC/C=C(\CCC)C(NC(=O)c1ccc(C(=O)OC)cc1)c1ccc(C(=O)OC)cc1 (centres undefined) | 0.06 | -4 | 6* | x | i | i
CC1CN(C(=O)c2ccc(NS(=O)(=O)c3ccc(F)cc3)cc2)CC(C)O1 (centres undefined) | 1.9 | -2 | i | i | i | i
CCC1CCC2(CC1)NC(CO)(CO)CO2 (centres undefined) | -0.56 | -10 | i | i | i | 8*
O=C(c1cc(COc2ccc(F)cc2Cl)on1)N1CC2C[C@@H]3CC1C[C@H](C2)C3 | 0.04 | -7 | i | i | i | i
O=C(Nc1cccnc1Cl)c1cccnc1Cl | -0.15 | -2 | i | i | i | i
O=C(Cn1cccc1C(=O)c1ccccc1)NCCC1=CCCCC1 | -6.8* | -4 | i | i | i | i
COC(=O)c1ccc(CSc2ncnc3sc(C)c(C)c23)o1 | -0.04 | 8.8* | i | i | i | 8*
COCCOC(=O)c1c(C)oc2ccc(OCC=C(C)C)cc12 | 0.31 | -1 | i | -9.1* | i | i
Cc1ccc(C)c(CSCc2nc3ccccc3[nH]2)c1 | -8.4* | -8 | i | i | i | i
CCOC(=O)c1cc(-c2ccc(F)cc2)n(CCC(=O)NC2CCN(Cc3ccccc3)CC2)c1C | -4.6* | -12 | i | i | i | i
O=[N+]([O-])c1ccc2nc(-c3ccc(Cl)cc3)n(OCc3ccccc3)c2c1 | 0.19 | -4 | 6* | i | i | i
COC(=O)C1=CN(CCCN2CCCC2=O)C=C(C(=O)OC)C1c1cccs1 | -0.63 | -8 | i | i | i | i
O=C(COc1ccc(Cl)cc1)NNC(=O)C(=O)NC1CCCCC1 | 0.22 | 15* | i | i | i | 11*
CCN(CC)c1ccc(/C=N/N2CCN(Cc3ccccc3Cl)CC2)c(O)c1 | -1.6 | -7 | i | i | i | i
